Assay results published in ChEMBL document CHEMBL1142980, “Quinols as novel therapeutic agents. 7.1 Synthesis of antitumor 4-[1-(arylsulfonyl-1H-indol-2-yl)]-4-hydroxycyclohexa-2,5-dien-1-ones by Sonogashira reactions” (J Med Chem, 2007).

Experiments:
[1] = Growth inhibition of NCI60 cells; assay type: functional; settings: Homo sapiens; for CC50: read-out: LC50 (the source's name)
How it was run: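 Run in the NCI in vitro 60 human cancer cell line panel. Potency is given as mean GI50 and mean LC50 (µM) across the panel. Individual lines with LC50 below 1 µM are reported separately.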

HCT-116 = test: Growth inhibition of human HCT116 cells after 72 hrs by MTT assay; assay type: functional, cell-based; settings: HCT-116, 72 h, read-out: LC50 (the source's name)
How it was run: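 Human cancer cells given 72 h continuous drug exposure, growth measured by MTT assay; part of a preliminary five-line screen (colon HCT-116, HT29; breast MCF-7, MDA 468; non-small cell lung A549).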

CAKI-1 = test: Growth inhibition of human CAKI1 cells after 72 hrs by MTT assay; assay type: functional; settings: CAKI-1, 72 h, read-out: LC50 (the source's name)
ACHN = test: Growth inhibition of human ACHN cells after 72 hrs by MTT assay; assay type: functional; settings: read-out: LC50 (the source's name)
[2] = Growth inhibition of human LOXIMV1 cells after 72 hrs by MTT assay; assay type: functional; settings: LOX IMV1, 72 h, read-out: LC50 (the source's name)
BT-549 = test: Growth inhibition of human BT549 cells after 72 hrs by MTT assay; assay type: functional; settings: BT-549, 72 h, read-out: LC50 (the source's name)
SK-MEL-5 = test: Growth inhibition of human SKMEL5 cells after 72 hrs by MTT assay; assay type: functional; settings: SK-MEL-5, 72 h, read-out: LC50 (the source's name)
A498 = test: Growth inhibition of human A498 cells after 72 hrs by MTT assay; assay type: functional; settings: A498, 72 h, read-out: LC50 (the source's name)

## O=C1C=CC(O)(c2cc3ccccc3n2S(=O)(=O)c2ccc(CCC(=O)O)cc2)C=C1
[1]
  GI50: 2340 nM
  CC50: 23400 nM

## O=C1C=CC(O)(c2cc3ccccc3n2S(=O)(=O)c2ccccc2)C=C1
HCT-116
  CC50: 30 nM
CAKI-1
  CC50: 50 nM
[1]
  GI50: 39 nM
  CC50: 2950 nM

## O=C1C=CC(O)(c2cc3ccccc3n2S(=O)(=O)c2cccnc2)C=C1
HCT-116
  CC50: 290 nM
[1]
  GI50: 410 nM
  CC50: 14100 nM

## Cc1ccc(S(=O)(=O)n2c(C3(O)C=CC(=O)C=C3)cc3ccccc32)cc1
HCT-116
  CC50: < 10 nM
ACHN
  CC50: 40 nM
[2]
  CC50: < 10 nM
[1]
  GI50: 110 nM
  CC50: 7240 nM

## COC(=O)CCc1ccc(S(=O)(=O)n2c(C3(O)C=CC(=O)C=C3)cc3ccc(F)cc32)cc1
BT-549
  CC50: 740 nM
HCT-116
  CC50: 720 nM
[2]
  CC50: 810 nM
[1]
  GI50: 500 nM
  CC50: 10500 nM

## Cc1ccc(S(=O)(=O)n2c(C3(O)C=CC(=O)C=C3)cc3ccncc32)cc1
HCT-116
  CC50: < 10 nM
ACHN
  CC50: 50 nM
[2]
  CC50: 60 nM
[1]
  GI50: 170 nM
  CC50: 5750 nM

## O=C1C=CC(O)(c2cc3ccc(F)cc3n2S(=O)(=O)c2ccc(CCC(=O)O)cc2)C=C1
[1]
  GI50: 2500 nM
  CC50: 29500 nM

## COC(=O)CCc1ccc(S(=O)(=O)n2c(C3(O)C=CC(=O)C=C3)cc3ccccc32)cc1
HCT-116
  CC50: 20 nM
[1]
  GI50: 680 nM
  CC50: 22900 nM
SK-MEL-5
  CC50: 600 nM

## O=C1C=CC(O)(c2cc3ccc(F)cc3n2S(=O)(=O)c2ccccc2)C=C1
[1]
  GI50: 16 nM
  CC50: 2240 nM

## CCOC(=O)Nc1ccc(S(=O)(=O)n2c(C3(O)C=CC(=O)C=C3)cc3ccccc32)cc1
HCT-116
  CC50: 295 nM
ACHN
  CC50: 600 nM
[1]
  GI50: 190 nM
  CC50: 7580 nM

## O=C1C=CC(O)(c2nc3ccccc3s2)C=C1
[1]
  GI50: 230 nM
  CC50: 3390 nM

## CN(C)c1cccc2c(S(=O)(=O)n3c(C4(O)C=CC(=O)C=C4)cc4ccccc43)cccc12
ACHN
  CC50: 410 nM
[1]
  GI50: 190 nM
  CC50: 13200 nM
A498
  CC50: 60 nM

## O=C1C=CC(O)(c2cc3cnccc3n2S(=O)(=O)c2ccccc2)C=C1
HCT-116
  CC50: 930 nM
CAKI-1
  CC50: 470 nM
[1]
  GI50: 340 nM
  CC50: 13800 nM
